Test results taken from ChEMBL document CHEMBL5230179, “Novel irreversible peptidic inhibitors of transglutaminase 2” (RSC Med Chem, 2023).
Calls of active or inactive are those of the source. No cut-off for these calls is given here.

target: T1, Protein-glutamine gamma-glutamyltransferase (Homo sapiens, UniProt P21980); assay: Irreversible inhibition of recombinant human TG2 expressed in Escherichia coli BL21 assessed as inhibition constant using AL5 as substrate by continuous chromogenic assay; settings: not given
T1 sequence (P21980 whole entry): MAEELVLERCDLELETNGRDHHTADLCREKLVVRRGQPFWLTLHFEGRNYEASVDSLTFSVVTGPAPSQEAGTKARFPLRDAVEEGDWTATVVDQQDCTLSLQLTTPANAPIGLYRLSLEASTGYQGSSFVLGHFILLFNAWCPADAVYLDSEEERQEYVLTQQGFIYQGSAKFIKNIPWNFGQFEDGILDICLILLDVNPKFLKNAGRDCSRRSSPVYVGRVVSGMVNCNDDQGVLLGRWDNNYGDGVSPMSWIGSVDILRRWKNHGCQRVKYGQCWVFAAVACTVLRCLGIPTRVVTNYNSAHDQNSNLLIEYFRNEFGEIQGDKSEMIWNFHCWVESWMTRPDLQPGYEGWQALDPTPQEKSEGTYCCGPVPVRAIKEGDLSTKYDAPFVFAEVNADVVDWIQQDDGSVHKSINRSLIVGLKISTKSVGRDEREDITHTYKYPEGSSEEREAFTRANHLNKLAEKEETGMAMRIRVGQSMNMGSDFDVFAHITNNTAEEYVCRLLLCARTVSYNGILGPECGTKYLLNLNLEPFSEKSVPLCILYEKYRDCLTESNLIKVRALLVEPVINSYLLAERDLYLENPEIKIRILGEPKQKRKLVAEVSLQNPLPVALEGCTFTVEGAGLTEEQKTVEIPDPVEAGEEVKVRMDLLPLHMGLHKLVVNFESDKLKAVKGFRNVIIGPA
In short: (§1)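 Human TG2 expressed and purified from E. coli BL21; AL5 (Cbz-Glu(γ-p-nitrophenyl ester)-Gly-OH) hydrolysis read at 405 nm for 20 min at 25 °C under Kitz–Wilson conditions; final 100 µM AL5, 50 mM MOPS pH 6.9, 7.5 mM CaCl2, 5 mU/mL TG2, <5% DMSO; ≥4 inhibitor levels; rate constants fitted by saturation model against [I]/α (α = 1 + [S]/KM) for kinact and KI.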

Row | SMILES | Ki
1 | C=CC(=O)NCCCC[C@H](NC(=O)OCc1ccccc1)C(=O)N1CCN(C(=O)[C@H](C)NC(=O)c2cccc3ccccc23)CC1 | 2300 nM
2 | C=CC(=O)NCCCC[C@H](NC(=O)OCc1ccccc1)C(=O)N1CCN(C(=O)[C@@H](CC(C)C)NC(=O)c2cccc3ccccc23)CC1 | 4400 nM
3 | C=CC(=O)NCCCC[C@H](NC(=O)Cc1ccccc1Cl)C(=O)N1CCN(C(=O)[C@H](C)NC(=O)c2cccc3ccccc23)CC1 | 9300 nM
4 | C=CC(=O)NCCCC[C@H](NC(=O)OCc1ccccc1)C(=O)N1CCN(C(=O)[C@@H](C)NC(=O)c2cccc3ccccc23)CC1 | 1300 nM
5 | C=CC(=O)NCCCC[C@H](NC(=O)Cc1ccccc1Br)C(=O)N1CCN(C(=O)[C@H](C)NC(=O)c2cccc3ccccc23)CC1 | 9800 nM
6 | C=CC(=O)NCCCC[C@H](NC(=O)OCc1ccccc1)C(=O)NCC(=O)N1CCN(C(=O)c2cccc3ccccc23)CC1 | 2300 nM
7 | C=CC(=O)NCCCC[C@H](NC(=O)OCc1ccccc1)C(=O)N1CCN(C(=O)[C@@H](NC(=O)c2cccc3ccccc23)C(C)C)CC1 | 2900 nM

The next lines start with the values.

Row | Ki | SMILES
8 | 1600 nM | C=CC(=O)NCCCC[C@H](NC(=O)Cc1ccccc1Cl)C(=O)N1CCN(C(=O)[C@H](Cc2ccccc2)NC(=O)c2cccc3ccccc23)CC1
9 | 1000 nM | C=CC(=O)NCCCC[C@H](NC(=O)OCc1ccccc1)C(=O)N1CCN(C(=O)[C@@H](Cc2ccccc2)NC(=O)c2cccc3ccccc23)CC1

target: T2, Protein-glutamine gamma-glutamyltransferase (Homo sapiens) (UniProt P21980); assay: Irreversible inhibition of recombinant human TG2 expressed in Escherichia coli BL21 assessed as Kinact using AL5 as substrate by continuous chromogenic assay; settings: not given; in short: as §1
T2 sequence (whole entry): T1 sequence (P21980 whole entry)

Row | SMILES | Kinact
10 | C=CC(=O)NCCCC[C@H](NC(=O)OCc1ccccc1)C(=O)N1CCN(C(=O)[C@H](C)NC(=O)c2cccc3ccccc23)CC1 | 1.4 min⁻¹
11 | C=CC(=O)NCCCC[C@H](NC(=O)OCc1ccccc1)C(=O)N1CCN(C(=O)[C@@H](CC(C)C)NC(=O)c2cccc3ccccc23)CC1 | 1.4 min⁻¹
12 | C=CC(=O)NCCCC[C@H](NC(=O)Cc1ccccc1Cl)C(=O)N1CCN(C(=O)[C@H](C)NC(=O)c2cccc3ccccc23)CC1 | 1.97 min⁻¹
13 | C=CC(=O)NCCCC[C@H](NC(=O)OCc1ccccc1)C(=O)N1CCN(C(=O)[C@@H](C)NC(=O)c2cccc3ccccc23)CC1 | 0.75 min⁻¹
14 | C=CC(=O)NCCCC[C@H](NC(=O)Cc1ccccc1Br)C(=O)N1CCN(C(=O)[C@H](C)NC(=O)c2cccc3ccccc23)CC1 | 2.69 min⁻¹
15 | C=CC(=O)NCCCC[C@H](NC(=O)OCc1ccccc1)C(=O)NCC(=O)N1CCN(C(=O)c2cccc3ccccc23)CC1 | 0.77 min⁻¹
16 | C=CC(=O)NCCCC[C@H](NC(=O)OCc1ccccc1)C(=O)N1CCN(C(=O)[C@@H](NC(=O)c2cccc3ccccc23)C(C)C)CC1 | 0.79 min⁻¹

Second part, the compound after the results:

Row | Kinact | SMILES
17 | 0.25 min⁻¹ | C=CC(=O)NCCCC[C@H](NC(=O)Cc1ccccc1Cl)C(=O)N1CCN(C(=O)[C@H](Cc2ccccc2)NC(=O)c2cccc3ccccc23)CC1
18 | 0.8 min⁻¹ | C=CC(=O)NCCCC[C@H](NC(=O)OCc1ccccc1)C(=O)N1CCN(C(=O)[C@@H](Cc2ccccc2)NC(=O)c2cccc3ccccc23)CC1

target: T2, Protein-glutamine gamma-glutamyltransferase (Homo sapiens); assay: Irreversible inhibition of recombinant human TG2 expressed in Escherichia coli BL21 assessed as ratio of Kinact/Ki using AL5 as substrate by continuous chromogenic assay; settings: not given; in short: as §1

Row | SMILES | Ratio
19 | C=CC(=O)NCCCC[C@H](NC(=O)OCc1ccccc1)C(=O)N1CCN(C(=O)[C@H](C)NC(=O)c2cccc3ccccc23)CC1 | 610 10^3/M/min
20 | C=CC(=O)NCCCC[C@H](NC(=O)OCc1ccccc1)C(=O)N1CCN(C(=O)[C@@H](CC(C)C)NC(=O)c2cccc3ccccc23)CC1 | 330 10^3/M/min
21 | C=CC(=O)NCCCC[C@H](NC(=O)Cc1ccccc1Cl)C(=O)N1CCN(C(=O)[C@H](C)NC(=O)c2cccc3ccccc23)CC1 | 211 10^3/M/min
22 | C=CC(=O)NCCCC[C@H](NC(=O)Cc1ccccc1Br)C(=O)N1CCN(C(=O)[C@@H](C)NC(=O)c2cccc3ccccc23)CC1 | 209 10^3/M/min
23 | C=CC(=O)NCCCC[C@H](NC(=O)OCc1ccccc1)C(=O)N1CCN(C(=O)[C@@H](C)NC(=O)c2cccc3ccccc23)CC1 | 590 10^3/M/min
24 | C=CC(=O)NCCCC[C@H](NC(=O)Cc1ccccc1Br)C(=O)N1CCN(C(=O)[C@H](C)NC(=O)c2cccc3ccccc23)CC1 | 275 10^3/M/min
25 | C=CC(=O)NCCCC[C@H](NC(=O)OCc1ccccc1)C(=O)NCC(=O)N1CCN(C(=O)c2cccc3ccccc23)CC1 | 330 10^3/M/min
26 | C=CC(=O)NCCCC[C@H](NC(=O)OCc1ccccc1)C(=O)N1CCN(C(=O)[C@@H](NC(=O)c2cccc3ccccc23)C(C)C)CC1 | 272 10^3/M/min

Continued, values first:

Row | Ratio | SMILES
27 | 155 10^3/M/min | C=CC(=O)NCCCC[C@H](NC(=O)Cc1ccccc1Cl)C(=O)N1CCN(C(=O)[C@H](Cc2ccccc2)NC(=O)c2cccc3ccccc23)CC1
28 | 760 10^3/M/min | C=CC(=O)NCCCC[C@H](NC(=O)OCc1ccccc1)C(=O)N1CCN(C(=O)[C@@H](Cc2ccccc2)NC(=O)c2cccc3ccccc23)CC1

target: T2, Protein-glutamine gamma-glutamyltransferase (Homo sapiens); assay: Irreversible inhibition of recombinant human TG2 expressed in Escherichia coli BL21 assessed as ratio of Kinact/Ki using AL5 as substrate by linear regression analysis; settings: not given
In short: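 Same TG2/AL5 continuous 405 nm assay (100 µM AL5, 5 mU/mL TG2, 50 mM MOPS, 7.5 mM CaCl2, 25 °C, 20 min); where saturation was not reached, rate constants of the lowest 3 inhibitor concentrations fitted by linear regression, slope taken as kinact/KI.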

Row | Ratio | SMILES
29 | 127 10^3/M/min | C=CC(=O)NCCCC[C@H](NC(=O)Cc1ccccc1Cl)C(=O)N1CCN(C(=O)[C@@H](Cc2ccccc2)NC(=O)c2cccc3ccccc23)CC1
30 | 170 10^3/M/min | C=CC(=O)NCCCC[C@H](NC(=O)Cc1ccccc1Cl)C(=O)N1CCN(C(=O)[C@@H](C)NC(=O)c2cccc3ccccc23)CC1
31 | 238 10^3/M/min | C=CC(=O)NCCCC[C@H](NC(=O)Cc1ccccc1C)C(=O)N1CCN(C(=O)[C@@H](Cc2ccccc2)NC(=O)c2cccc3ccccc23)CC1
32 | 132 10^3/M/min | C=CC(=O)NCCCC[C@H](NC(=O)Cc1ccccc1Br)C(=O)N1CCN(C(=O)[C@@H](Cc2ccccc2)NC(=O)c2cccc3ccccc23)CC1

test system: not listed separately; assay: Apparent permeability from apical to basolateral side in MDCK-MDR1 cells; type: ADME, cell-based, Canis lupus familiaris; settings: dog

Row | Papp A→B | SMILES
33 | 0.06 ×10⁻⁶ cm/s | C=CC(=O)NCCCC[C@H](NC(=O)OCc1ccccc1)C(=O)N1CCN(C(=O)[C@@H](Cc2ccccc2)NC(=O)c2cccc3ccccc23)CC1

test system: not listed separately; assay: Apparent permeability from basolateral to apical side in MDCK-MDR1 cells; type: ADME, cell-based, Canis lupus familiaris; settings: dog

Row | Papp B→A | SMILES
34 | 5.46 ×10⁻⁶ cm/s | C=CC(=O)NCCCC[C@H](NC(=O)OCc1ccccc1)C(=O)N1CCN(C(=O)[C@@H](Cc2ccccc2)NC(=O)c2cccc3ccccc23)CC1

test system: MDR1; assay: Efflux ratio of apparent permeability in MDCK-MDR1 cells; type: ADME, cell-based, Canis lupus familiaris; settings: dog

Row | efflux ratio | SMILES
35 | 96.7 | C=CC(=O)NCCCC[C@H](NC(=O)OCc1ccccc1)C(=O)N1CCN(C(=O)[C@@H](Cc2ccccc2)NC(=O)c2cccc3ccccc23)CC1

test system: not listed separately; assay: Lipophilicity, logP of the compound; type: physicochemical; settings: octanol/water

Row | logP | SMILES
36 | 2.73 | C=CC(=O)NCCCC[C@H](NC(=O)OCc1ccccc1)C(=O)N1CCN(C(=O)[C@@H](Cc2ccccc2)NC(=O)c2cccc3ccccc23)CC1

test system: SCC-13; assay: Antiproliferative activity against human SCC-13 cells assessed as dose-dependent inhibition at 25 to 100 uM incubated for 48 hrs by Coulter cell counter analysis; type: functional, cell-based; settings: dose 25-100 µM

Row | SMILES | Activity
37 | C=CC(=O)NCCCC[C@H](NC(=O)OCc1ccccc1)C(=O)N1CCN(C(=O)[C@@H](Cc2ccccc2)NC(=O)c2cccc3ccccc23)CC1 | inactive

test system: SCC-13; assay: Inhibition of cell invasion in human SCC-13 cells at 10 to 50 uM measured over 20 hrs by DAPI staining based fluorescence microscopic analysis; type: functional; settings: dose 10-50 µM
In short: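 Matrigel-coated inserts (8-µm pores); 20,000 SCC-13 cells seeded in upper chamber in growth medium with 1% FCS, lower chamber 10% FCS; invasion followed over 0–20 h; membrane fixed in 4% paraformaldehyde, nuclei DAPI-stained, cells on lower surface counted by fluorescence microscopy.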

Row | SMILES | inhibition
38 | C=CC(=O)NCCCC[C@H](NC(=O)OCc1ccccc1)C(=O)N1CCN(C(=O)[C@@H](Cc2ccccc2)NC(=O)c2cccc3ccccc23)CC1 | Active
